According to ChEMBL document CHEMBL1152358, “Aminoparthenolides as novel anti-leukemic agents: Discovery of the NF-kappaB inhibitor, DMAPT (LC-1)” (Bioorg Med Chem Lett, 2009):

How the values were obtained:
[1] = Aqueous solubility of the compound; format: physicochemical; details: buffer
[2] = Antileukemic activity against acute myeloid leukemia cell assessed as cell death at 10 uM; format: functional
How it was run: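 Probe screen: one million donor-derived primary AML cells in serum-free medium were incubated 24 h with or without analog at a single probe concentration. Cells were PBS-washed, then stained with Annexin-V and 7-AAD in HEPES/NaCl/CaCl₂ buffer pH 7.4 for 15 min, dark, ambient temperature. Flow cytometry followed immediately. Annexin V−/7-AAD− cells were scored viable, normalized to untreated specimens.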

[3] = Antileukemic activity against acute myeloid leukemia cell assessed as cell death; format: functional; details: read-out: LD50 (the source's name)
How it was run: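 Primary AML cells from consenting volunteer donors (one million cells) were cultured in serum-free medium. They were exposed for 24 h, with or without analog, in a dose-response series over 2.5–20 range. Cells were PBS-washed, stained with Annexin-V/7-AAD in HEPES pH 7.4 binding buffer for 15 min in the dark at ambient temperature, then run on a flow cytometer. Viability (Annexin V−/7-AAD−) was normalized to untreated controls, and LD₅₀ was calculated from this series.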

Row | Structure (SMILES) | solubility [1] | Activity [2] | CC50 [3]
1 | C=C1C(=O)O[C@@H]2C3O[C@]3(C)CC/C=C(\C)CC[C@@H]12 (some centres not stated) | 0.169 uM/ml | 84% | 1.4 µM
2 | CCCN(C)C[C@@H]1C(=O)O[C@H]2[C@H]1CC/C(C)=C\CC[C@@]1(C)O[C@@H]21.O=C(O)/C=C/C(=O)O | – | 95% | 3.2 µM
3 | C/C1=C/CC[C@@]2(C)O[C@H]2[C@H]2OC(=O)[C@@H](CN3CCOCC3)[C@@H]2CC1.O=C(O)/C=C/C(=O)O | – | 20% | 14 µM
4 | C/C1=C/CC[C@@]2(C)O[C@H]2[C@H]2OC(=O)[C@@H](CNN(C)C)[C@@H]2CC1.O=C(O)/C=C/C(=O)O | – | 0% | –
5 | C/C1=C/CC[C@@]2(C)O[C@H]2[C@H]2OC(=O)[C@@H](CNCCCN)[C@@H]2CC1.O=C(O)/C=C/C(=O)O | – | 0% | –
6 | C/C1=C/CC[C@@]2(C)O[C@H]2[C@H]2OC(=O)[C@@H](CNNC(C)(C)C)[C@@H]2CC1.O=C(O)/C=C/C(=O)O | – | 0% | –
7 | C/C1=C/CC[C@@]2(C)O[C@H]2[C@H]2OC(=O)[C@@H](CNC3CC3)[C@@H]2CC1.O=C(O)/C=C/C(=O)O | – | 6% | –
8 | CCN(C)C[C@@H]1C(=O)O[C@H]2[C@H]1CC/C(C)=C\CC[C@@]1(C)O[C@@H]21.O=C(O)/C=C/C(=O)O | – | 80% | 2.5 µM
9 | C/C1=C/CC[C@@]2(C)O[C@H]2[C@H]2OC(=O)[C@@H](CN(C)C(C)C)[C@@H]2CC1.O=C(O)/C=C/C(=O)O | – | 78% | –
10 | C/C1=C/CC[C@@]2(C)O[C@H]2[C@H]2OC(=O)[C@@H](CNCCN)[C@@H]2CC1.O=C(O)/C=C/C(=O)O | – | 0% | –
11 | CCCCCN(C)C[C@@H]1C(=O)O[C@H]2[C@H]1CC/C(C)=C\CC[C@@]1(C)O[C@@H]21.O=C(O)/C=C/C(=O)O | – | 46% | 4.6 µM
12 | C/C1=C/CC[C@@]2(C)O[C@H]2[C@H]2OC(=O)[C@@H](CN(C)CCO)[C@@H]2CC1.O=C(O)/C=C/C(=O)O | – | 86% | 1.8 µM
13 | C/C1=C/CC[C@@]2(C)O[C@H]2[C@H]2OC(=O)[C@@H](CN(C)[C@@H]3[C@@H](O)[C@H](O)[C@@H](CO)O[C@H]3O)[C@@H]2CC1.O=C(O)/C=C/C(=O)O | – | 0% | –
14 | C/C1=C/CC[C@@]2(C)O[C@H]2[C@H]2OC(=O)[C@@H](C)[C@@H]2CC1 | – | 0% | –
15 | C/C1=C/CC[C@@]2(C)O[C@H]2[C@H]2OC(=O)[C@@H](CN(C3CCCCC3)C3CCCCC3)[C@@H]2CC1.O=C(O)/C=C/C(=O)O | – | 12% | –
16 | C[C@@H]1C(=O)O[C@H]2[C@H]1CCC1(C)OC1CC[C@@]1(C)O[C@@H]21 (some centres not stated) | – | 0% | –
17 | C/C1=C/CC[C@@]2(C)O[C@H]2[C@H]2OC(=O)[C@@H](CN3CCCCC3)[C@@H]2CC1.O=C(O)/C=C/C(=O)O | – | 76% | 2.4 µM
18 | C/C1=C/CC[C@@]2(C)O[C@H]2[C@H]2OC(=O)[C@@H](CN3CCCCCCC3)[C@@H]2CC1.O=C(O)/C=C/C(=O)O | – | 13% | –
19 | C/C1=C/CC[C@@]2(C)O[C@H]2[C@H]2OC(=O)[C@@H](CN[C@@H]3[C@@H](O)[C@H](O)[C@@H](CO)O[C@H]3O)[C@@H]2CC1.O=C(O)/C=C/C(=O)O | – | 0% | –

Row | Structure (SMILES) | solubility [1] | Activity [2] | CC50 [3]
20 | C/C1=C/CC[C@@]2(C)O[C@H]2[C@H]2OC(=O)[C@@H](CN3CCCCCC3)[C@@H]2CC1.O=C(O)/C=C/C(=O)O | – | 15% | –
21 | C/C1=C/CC[C@@]2(C)O[C@H]2[C@H]2OC(=O)[C@@H](CN3CC3)[C@@H]2CC1.O=C(O)/C=C/C(=O)O | – | 22% | –
22 | C=C1C(=O)O[C@H]2[C@H]1CC/C(C=O)=C\CC[C@@]1(C)O[C@@H]21 | – | 0% | –
23 | C/C1=C/CC[C@@]2(C)O[C@H]2[C@H]2OC(=O)[C@@H](CN3CCC(C)CC3)[C@@H]2CC1.O=C(O)/C=C/C(=O)O | – | 83% | 1.6 µM
24 | C/C1=C/CC[C@@]2(C)O[C@H]2[C@H]2OC(=O)[C@@H](CN(C(C)C)C(C)C)[C@@H]2CC1.O=C(O)/C=C/C(=O)O | – | 20% | –
25 | CNC[C@@H]1C(=O)O[C@H]2[C@H]1CC/C(C)=C\CC[C@@]1(C)O[C@@H]21.O=C(O)/C=C/C(=O)O | – | 4% | 18 µM
26 | C/C1=C/CC[C@@]2(C)O[C@H]2[C@H]2OC(=O)[C@@H](CN(C)C)[C@@H]2CC1.O=C(O)/C=C/C(=O)O | – | 93% | 1.7 µM
27 | CCNC[C@@H]1C(=O)O[C@H]2[C@H]1CC/C(C)=C\CC[C@@]1(C)O[C@@H]21.O=C(O)/C=C/C(=O)O | – | 2% | 31 µM
28 | C/C1=C/CC[C@@]2(C)O[C@H]2[C@H]2OC(=O)[C@@H](CN(C)C3CCCCC3)[C@@H]2CC1.O=C(O)/C=C/C(=O)O | – | 0% | 15 µM
29 | CCN(CC)C[C@@H]1C(=O)O[C@H]2[C@H]1CC/C(C)=C\CC[C@@]1(C)O[C@@H]21.O=C(O)/C=C/C(=O)O | – | 60% | –
30 | C=CCN(CC=C)C[C@@H]1C(=O)O[C@H]2[C@H]1CC/C(C)=C\CC[C@@]1(C)O[C@@H]21.O=C(O)/C=C/C(=O)O | – | 0% | –
31 | C#CNC[C@@H]1C(=O)O[C@H]2[C@H]1CC/C(C)=C\CC[C@@]1(C)O[C@@H]21.O=C(O)/C=C/C(=O)O | – | 7% | –
32 | CCCN(CCC)C[C@@H]1C(=O)O[C@H]2[C@H]1CC/C(C)=C\CC[C@@]1(C)O[C@@H]21.O=C(O)/C=C/C(=O)O | – | 0% | –
33 | C=C1C(=O)O[C@H]2[C@H]1CC/C(CO)=C\CC[C@@]1(C)O[C@@H]21 | – | 0% | –
34 | C/C1=C/CC[C@@]2(C)O[C@H]2[C@H]2OC(=O)[C@@H](CN3CCCC3)[C@@H]2CC1.O=C(O)/C=C/C(=O)O | – | 82% | 2.7 µM
35 | C/C1=C/CC[C@@]2(C)O[C@H]2[C@H]2OC(=O)[C@@H](CNCCO)[C@@H]2CC1.O=C(O)/C=C/C(=O)O | – | 0% | –
36 | CCCCN(C)C[C@@H]1C(=O)O[C@H]2[C@H]1CC/C(C)=C\CC[C@@]1(C)O[C@@H]21.O=C(O)/C=C/C(=O)O | – | 68% | 2.8 µM
37 | C/C1=C/CC[C@@]2(C)O[C@H]2[C@H]2OC(=O)[C@@H](CNCCCO)[C@@H]2CC1.O=C(O)/C=C/C(=O)O | – | 0% | –
